From ChEMBL document CHEMBL4402514, “Norepinephrine-Transporter-Targeted and DNA-Co-Targeted Theranostic Guanidines” (J Med Chem, 2020)

Experiments:
[1] = Half life in EMEM medium by HPLC analysis; assay type: physicochemical
[2] = Dissociation constant, pKa of compound; assay type: physicochemical
[3] = system: SK-N-SH; test: Antiproliferative activity against human SK-N-SH cells assessed as extracellular concentration of 125I required to show 63% inhibition after 24 hrs; assay type: cell-based
In short: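 D37 (63% kill) was estimated for SK-N-SH cells treated 24 h with IDG. It is expressed as extracellular (kBq/mL) or intracellular (mBq/cell) 125I. Survival was assessed by trypan blue and clonogenic assays. Values are average (std error).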

[4] = Ratio of tumor to blood concentration in NCR nu/nu mouse xenografted with human BE(2)-C cells at 0.33 +/- 0.05 MBq administered intratumorally after 24 hrs by gamma counting method; assay type: ADME, tissue-based; settings: tumour, other
In short: (§1)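 Athymic Ncr nu/nu female and male mice bearing subcutaneous BE(2)-C xenografts received intratumor injections of the 125I agent. Tissues, tumor and blood were collected at 24 h and counted for radioactivity, expressed as %ID/g. Tumor-to-blood ratios were derived.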

[5] = Drug level in tumor of NCR nu/nu mouse xenografted with human BE(2)-C cells at 0.33 +/- 0.05 MBq administered intratumorally after 24 hrs by gamma counting method; assay type: ADME, tissue-based, Neoplasm; settings: in vivo, other; in short: as §1
[6] = system: BE(2)-C; test: Antitumor activity against human BE(2)-C cells xenografted with NCR nu/nu mouse assessed as tumor volume at 8.4 +/- 0.3 mBq administered intratumorally after 14 days (reference value: […]); assay type: functional
In short: (§2)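 Athymic Ncr nu/nu female and male mice bearing subcutaneous BE(2)-C xenografts were randomized by lottery into untreated control and treatment groups. Treatment was a single intratumor injection of 8.4 ± 0.3 MBq/mouse. Tumor volumes were followed to day 7 (controls) or day 14. Doubling times were calculated from day 0 to 7 and day 0 to 14. Values are average ± std err.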

[7] = Drug uptake in human SK-N-SH cells assessed as level of 125I-incorporation into DNA incubated 1 hr followed by compound washout with non-radioactive medium/PBS and measured after 23 hrs by gamma counting method relative to control; assay type: ADME, cell-based
In short: (§3)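 SK-N-SH cells exposed to the 125I-labelled guanidine for 1 h, then washed with nonradioactive medium and PBS. Cells were either processed at once (1 h) or given fresh nonradioactive medium and returned to the incubator for 23 h (24 h). Subcellular fractions (cytoplasm, DNA) were counted by γ-counter. Values are mean and SD, n ≥ 3.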

[8] = system: BE(2)-C; test: Antiproliferative activity against human BE(2)-C cells assessed as extracellular concentration of 125I required to show 63% inhibition after 1 hr; assay type: cell-based
In short: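 BE(2)-C cells were treated for 1 h with several IDG concentrations, washed extensively, harvested with trypsin and replated for clonogenic assay. Cellular 125I uptake was measured per cell. D37 (63% kill) was estimated from survival versus extracellular concentration or intracellular content (mBq/cell). Values are average (std error).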

[9] = Drug uptake in human SK-N-SH cells assessed as level of 125I-incorporation into DNA after 1 hr and followed by compound washout with non-radioactive medium/PBS and measured immediately by gamma counting method relative to control; assay type: ADME, cell-based; in short: as §3
[10] = system: BE(2)-C; test: Antitumor activity against human BE(2)-C cells xenografted with NCR nu/nu mouse assessed as doubling time at 8.4 +/- 0.3 mBq administered intratumorally measured up to 14 days; assay type: functional; in short: as §2
[11] = system: BE(2)-C; test: Antitumor activity against human BE(2)-C cells xenografted with NCR nu/nu mouse assessed as tumor volume at 8.4 +/- 0.3 mBq administered intratumorally after 7 days; assay type: functional; in short: as §2
[12] = system: SK-N-SH; test: Antiproliferative activity against human SK-N-SH cells assessed as cell viability at 180 kBa/ml after 24 hrs by trypan blue assay relative to control; assay type: functional
In short: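 Cell survival was scored by trypan blue exclusion 24 h after exposing SK-N-SH cells to radioiodinated guanidine at varied extracellular concentrations. Values are average (n ≥ 3) ± SD.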

[13] = Half life in pig serum by HPLC analysis; assay type: ADME, cell-free, Sus scrofa
In short: (§4)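 Radioiodinated guanidines were incubated in mouse, human or pig serum and analyzed by radio-HPLC on a C18 column at 0.8 mL/min. The gradient was 0–95% CH3CN over 50 min, then 95% for 20 min. Intact compound was fitted to monoexponential degradation to give half-life. Values are average ± std err.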

[14] = Drug level in tumor of NCR nu/nu mouse xenografted with human BE(2)-C cells at 0.83 +/- 0.09 MBq administered intratumorally pretreated with 9 umol of BNPP after 24 hrs by gamma counting analysis; assay type: ADME, tissue-based, Neoplasm; settings: in vivo, other
In short: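 BE(2)-C xenograft-bearing nude mice were pre-injected with the carboxylesterase inhibitor bis-para-nitrophenylphosphate (9 or 18 μmol). They then received intratumor IDG. Tumor %ID/g was determined at 24 h.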

[15] = Toxicity in NCR nu/nu mouse xenografted with human BE(2)-C cells assessed as effect on hemoglobin level at 8.41 +/- 0.32 mBq measured up to 166 hrs
In short: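 Athymic Ncr nu/nu female and male mice bearing subcutaneous BE(2)-C xenografts were randomized by lottery to untreated control or a single intratumor injection of 125I-guanidine (8.4 ± 0.3 MBq/mouse). Blood hemoglobin was measured in both groups and compared with the normal adult mouse range. Treated mice were terminated 14 days after injection.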

[16] = Half life in human serum by HPLC analysis; assay type: ADME, cell-free; in short: as §4
[17] = system: BE(2)-C; test: Antitumor activity against human BE(2)-C cells xenografted with NCR nu/nu mouse assessed as doubling time at 8.4 +/- 0.3 mBq administered intratumorally measured up to 7 days (reference value: 2.4 days); assay type: functional; in short: as §2
[18] = Drug level in human SK-N-SH cells DNA at 40 +/- 0.5 kBq/mL after 24 hrs by gamma counting method relative to control; assay type: ADME, cell-based
In short: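 SK-N-SH cells were exposed 1 h to 125I compound (≈39–40 kBq/mL), then washed with nonradioactive medium and PBS. Cells were processed immediately (1 h) or re-incubated in fresh medium for 23 h (24 h). Cytoplasmic, nuclear and DNA fractions were gamma-counted.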

[19] = system: SK-N-SH; test: Anticlonogenic activity against human SK-N-SH cells assessed as number of colonies at 40 +/- 0.5 kBq/mL kBq/mL after 24 hr by crystal violet staining based assay; assay type: functional
In short: (§5)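 SK-N-SH cells exposed for 1 h to 125I-MIBG (39.3 ± 0.3 kBq/mL extracellular) or IDG (40 ± 0.5 kBq/mL). For the 1 h group, cells were washed with nonradioactive medium and PBS, harvested with trypsin and replated for the clonogenic assay. For the 24 h group, cells were washed, given fresh nonradioactive medium and incubated a further 23 h before plating. Colonies were counted.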

[20] = system: SK-N-SH; test: Anticlonogenic activity against human SK-N-SH cells assessed as number of colonies at 40 +/- 0.5 kBq/mL kBq/mL after 1 hr by crystal violet staining based assay; assay type: functional; in short: as §5

half-life [1]: 110 h | pKa [2]: 12.1 | Ratio [4]: 161 | Drug uptake [5]: 3.93 % ID/g | Drug uptake [7]: > 97% | Drug uptake [9]: 81% | half-life [13]: 3.59 h | Drug uptake [14]: 1.63 % ID/g | half-life [16]: 2.28 h | Drug uptake [18]: > 97%
SMILES: N=C(N)NCCCCCC(=O)O[C@H]1C[C@H](n2cc([125I])c(=O)[nH]c2=O)O[C@@H]1CO
Activity [3]: 15.6 kBq/ml | Activity [6]: 2.55 cm3 | Activity [8]: 398 kBq/ml | Time [10]: 5.3 days | Activity [11]: 0.54 cm3 | Activity [12]: 60% | Activity [15]: Non-Toxic | Time [17]: 14.9 days | Activity [19]: 97 | Activity [20]: 163
